Experimental data published in publication PMC7498158 (Journal of Medicinal Chemistry, 2020).

Experiments:
Type in all cases: biochemical
mDAGLβ = target: T1, mDAGLβ (Mus musculus, UniProt Q91WC9); assay: gel-based ABPP, mouse brain membrane proteome; settings: 10 μM
T1 sequence (Q91WC9 1-669): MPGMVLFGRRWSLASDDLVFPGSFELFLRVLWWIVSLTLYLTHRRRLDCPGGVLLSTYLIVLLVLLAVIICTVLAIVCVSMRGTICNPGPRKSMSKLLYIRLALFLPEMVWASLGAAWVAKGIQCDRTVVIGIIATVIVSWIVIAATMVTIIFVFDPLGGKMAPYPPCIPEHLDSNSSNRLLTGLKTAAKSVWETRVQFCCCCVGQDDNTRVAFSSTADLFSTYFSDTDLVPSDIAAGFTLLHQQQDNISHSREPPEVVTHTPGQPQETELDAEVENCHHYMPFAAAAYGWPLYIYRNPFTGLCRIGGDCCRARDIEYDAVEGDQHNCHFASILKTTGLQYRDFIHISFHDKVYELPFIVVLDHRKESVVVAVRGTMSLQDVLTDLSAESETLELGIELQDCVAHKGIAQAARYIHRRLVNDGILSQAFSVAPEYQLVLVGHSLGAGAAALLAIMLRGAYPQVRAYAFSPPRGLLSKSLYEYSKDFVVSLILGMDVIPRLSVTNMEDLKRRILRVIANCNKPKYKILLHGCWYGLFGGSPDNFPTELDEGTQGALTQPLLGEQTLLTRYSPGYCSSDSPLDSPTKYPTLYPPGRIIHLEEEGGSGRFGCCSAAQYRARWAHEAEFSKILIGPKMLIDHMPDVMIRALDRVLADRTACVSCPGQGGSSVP
How it was run: (§1)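 Mouse brain was dounce-homogenized in 20 mM HEPES pH 7.2 with DTT, MgCl2 and benzonase. The membrane pellet from ultracentrifugation (100,000g, 45 min, 4 °C) was used at 2 μg/μL. It was preincubated with test compound in DMSO (30 min, rt), then labeled with MB064 (250 nM) or FP-TAMRA (500 nM) for 15 min at rt. Samples ran on 10% SDS-PAGE; fluorescence was normalized to Coomassie staining.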

PLAAT2 = target: T2, PLAAT2 (Homo sapiens, UniProt Q9NWW9)
T2 sequence (Q9NWW9 1-162): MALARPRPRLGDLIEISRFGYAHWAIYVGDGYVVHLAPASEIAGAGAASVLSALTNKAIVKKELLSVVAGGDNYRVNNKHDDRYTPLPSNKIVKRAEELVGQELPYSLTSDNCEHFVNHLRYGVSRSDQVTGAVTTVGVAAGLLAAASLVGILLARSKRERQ
How it was run: (§2)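 Human PLAAT cDNA (C-terminal FLAG, pcDNA3.1) was PEI-transfected into HEK293T; cytosol came from a 100,000g spin. Cytosol was preincubated with test compound (30 min, rt), then MB064 (20 min, rt). Conditions: PLAAT2 0.25 μg/μL, 250 nM; PLAAT3 0.5 μg/μL, 250 nM; PLAAT4/5 1 μg/μL, 500 nM. In-gel fluorescence was normalized to Coomassie, in triplicate. Single-concentration screen or IC50 from dose–response curves.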

mDAGLα = target: T3, mDAGLα (Mus musculus, UniProt Q6WQJ1); assay: gel-based ABPP, mouse brain membrane proteome; settings: 10 μM
T3 sequence (Q6WQJ1 1-1044): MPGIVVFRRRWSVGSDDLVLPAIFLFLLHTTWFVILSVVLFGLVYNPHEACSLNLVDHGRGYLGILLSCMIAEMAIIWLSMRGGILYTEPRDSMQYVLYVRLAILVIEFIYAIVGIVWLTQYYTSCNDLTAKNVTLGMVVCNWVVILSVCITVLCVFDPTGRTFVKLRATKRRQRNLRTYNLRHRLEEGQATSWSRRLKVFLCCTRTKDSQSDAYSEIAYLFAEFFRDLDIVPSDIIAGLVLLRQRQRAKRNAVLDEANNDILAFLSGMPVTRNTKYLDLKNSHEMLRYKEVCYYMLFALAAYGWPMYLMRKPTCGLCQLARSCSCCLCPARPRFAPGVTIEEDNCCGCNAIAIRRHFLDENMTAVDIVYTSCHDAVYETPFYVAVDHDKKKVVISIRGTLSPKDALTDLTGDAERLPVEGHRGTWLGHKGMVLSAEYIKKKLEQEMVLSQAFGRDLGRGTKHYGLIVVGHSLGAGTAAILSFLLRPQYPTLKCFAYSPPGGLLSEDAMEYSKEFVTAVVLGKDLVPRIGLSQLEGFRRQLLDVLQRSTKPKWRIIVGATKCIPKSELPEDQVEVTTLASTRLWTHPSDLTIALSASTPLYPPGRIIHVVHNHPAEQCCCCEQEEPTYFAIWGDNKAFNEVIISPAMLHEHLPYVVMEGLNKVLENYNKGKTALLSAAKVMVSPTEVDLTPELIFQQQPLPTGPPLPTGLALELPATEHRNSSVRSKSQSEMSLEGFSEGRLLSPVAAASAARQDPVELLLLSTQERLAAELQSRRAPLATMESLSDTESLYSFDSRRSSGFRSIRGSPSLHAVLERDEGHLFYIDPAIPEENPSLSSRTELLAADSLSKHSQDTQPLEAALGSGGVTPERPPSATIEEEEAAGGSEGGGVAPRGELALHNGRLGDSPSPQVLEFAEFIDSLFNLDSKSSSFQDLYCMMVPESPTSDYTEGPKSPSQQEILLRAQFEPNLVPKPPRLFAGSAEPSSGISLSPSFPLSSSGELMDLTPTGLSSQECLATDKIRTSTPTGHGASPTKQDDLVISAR
How it was run: as §1

PLAAT4 = target: T4, PLAAT4 (Homo sapiens, UniProt Q9UL19)
T4 sequence (Q9UL19 1-164): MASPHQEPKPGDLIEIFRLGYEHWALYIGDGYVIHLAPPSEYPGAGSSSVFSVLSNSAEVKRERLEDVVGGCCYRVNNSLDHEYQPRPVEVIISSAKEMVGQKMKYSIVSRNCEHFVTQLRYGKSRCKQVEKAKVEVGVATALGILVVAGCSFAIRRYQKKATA
How it was run: as §2

hMAGL = target: T5, hMAGL (Homo sapiens, UniProt Q99685); assay: natural substrate-based fluorescence assay MAGL; settings: 10 μM
T5 sequence (Q99685 1-303): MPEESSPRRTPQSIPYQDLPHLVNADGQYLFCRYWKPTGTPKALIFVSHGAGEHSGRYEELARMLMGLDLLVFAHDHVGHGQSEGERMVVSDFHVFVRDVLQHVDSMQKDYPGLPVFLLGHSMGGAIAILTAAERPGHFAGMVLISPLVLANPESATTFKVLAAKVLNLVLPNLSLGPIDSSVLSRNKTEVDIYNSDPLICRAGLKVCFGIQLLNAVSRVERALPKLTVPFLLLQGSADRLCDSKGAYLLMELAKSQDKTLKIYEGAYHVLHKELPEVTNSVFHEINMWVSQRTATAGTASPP

- inhibition of DAGLβ (in words) (mDAGLβ): not inhibited
- higher potency for PLAAT2 than initial hit (PLAAT2): 10 fold
- increase in activity/potency for PLAAT2 compared to 25 (PLAAT2): 10 fold
- inhibition of DAGLα (in words) (mDAGLα): not inhibited
- increase in activity/potency for PLAAT4 compared to 25 (PLAAT4): 10 fold
- inhibition of MAGL (in words) (hMAGL): not inhibited
Structure (SMILES): O=C(CCCc1ccccc1)C(=O)NCCc1ccc(Oc2ccccc2)cc1 [Compound 51, 2-Oxo-N-(4-phenoxyphenethyl)-5-phenylpentanamide]
